Assay results of several laboratories.
Compare with care: the assays were run in different laboratories.
Target: Homeodomain-interacting protein kinase 1 (HIPK1, Homo sapiens, UniProt Q86Z02)

Compound | read-out | technique | tested at | remaining binding [%]
O=C(NS(=O)(=O)c1ccc(NCC2CCOCC2)c([N+](=O)[O-])c1)c1ccc(N2CCN(Cc3ccc(C(F)(F)F)cc3-c3ccc(Cl)cc3)CC2)cc1Oc1cnc2[nH]ccc2c1 | cell-free assay | competition with immobilised ligand | 1 µM | 84
CCN1CCN(Cc2ccc(C(=O)Nc3ccc(C)c(Oc4ccc5c(c4)CC(=O)N5)c3)cc2C(F)(F)F)CC1 | binding | competition with immobilised ligand | 1 µM | 83
CCCCN(CCCC)C(=O)CN1C[C@@H](c2cc(OC)c3c(c2)OCO3)[C@H](C(=O)O)[C@H]1CC(C)(C)CCC | cell-free assay | competition with immobilised ligand | 1 µM | 77.3
COc1cnc(Nc2cccc(S(N)(=O)=O)c2)nc1N1CCN(c2ccccc2)C(=O)C1 | binding | competition with immobilised ligand | 1 µM | 79
CN(CCCC(F)(F)F)c1nccc(-c2cnn3ncccc23)n1 | binding | – | 1 µM | 70
CC(=O)C1=C(C)N(c2cccc(C(F)(F)F)c2)C(=O)N[C@@H]1c1ccc(C#N)nc1 | cell-free assay | competition with immobilised ligand | 1 µM | 72.6
Cc1cnc(Nc2ccc(C(=O)N3CCC(N4CCCC4)CC3)cc2)nc1-c1cc2ccccc2s1 | binding | competition with immobilised ligand | 1 µM | 2.2
Cc1c(C(=O)O)cc(-c2ccc(C3CCNCC3)cc2)c2ccc(-c3ccc(C(F)(F)F)cc3)cc12 | binding | competition with immobilised ligand | 1 µM | 100
O=C(c1ccc(Nc2ncc(Cl)c(-c3cc4ccccc4s3)n2)cc1)N1CCC(N2CCCC2)CC1 | binding | competition with immobilised ligand | 1 µM | 1.4
CN(C)c1nccc(-c2cnn3ncccc23)n1 | binding | – | 1 µM | 55
COc1cnc(Nc2cccc(S(N)(=O)=O)c2)nc1N1CCN(c2ccccc2)CC1 | binding | competition with immobilised ligand | 1 µM | 98
Cc1cnn2ncc(-c3ccnc(N(C)C)n3)c2c1 | binding | – | 1 µM | 39
O=C(NCCCN1CCOCC1)c1ccc(Nc2nccc(-c3cc4ccccc4s3)n2)cc1 | binding | competition with immobilised ligand | 1 µM | 36
N[C@@H]1CCN(c2nccc(-c3cnn4ncccc34)n2)C1 | binding | – | 1 µM | 43
O=C(NCC1CCOCC1)c1n[nH]cc1NC(=O)c1c(F)cccc1F | binding | competition with immobilised ligand | 1 µM | 69
Nc1ncc2c(n1)-c1c([nH]c3ccc(C#CC4CC4)cc13)CCCC2 | binding | competition with immobilised ligand | 1 µM | 87
C[C@@H]1CCN(c2nccc(-c3cnn4ncccc34)n2)C1 | binding | – | 1 µM | 52
COc1ccc2c(c1)O[C@@H](c1ccc(OC)c(OC)c1)C[C@H]2NC(=O)C1(c2ccc3c(c2)OC(F)(F)O3)CC1 | cell-free assay | competition with immobilised ligand | 1 µM | 86
COc1ncc2cc3ccccc3nc2c1C#N | cell-free assay | competition with immobilised ligand | 5 µM | 81
c1cnn2ncc(-c3ccnc(N4CCC45COC5)n3)c2c1 | binding | – | 1 µM | 29
Cc1cc(-n2nc(Cc3cc(F)cc(C(F)(F)F)c3)nc2C)ccc1C(N)=O | cell-free assay | competition with immobilised ligand | 1 µM | 92
